The source of these data is ChEMBL document CHEMBL2016473, “Synthesis of new opioid derivatives with a propellane skeleton and their pharmacology. Part 2: Propellane derivatives with an amide side chain” (Bioorg Med Chem Lett, 2012).

For one assay, the target named is Mu-type opioid receptor (Mus musculus, UniProt P42866). As to the kind of experiment: Displacement of [3H]DAMGO from mu opioid receptor in mouse whole brain without cerebellum. Summed up:
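Competitive binding against [3H]DAMGO as the mu radioligand, on membranes from mouse whole brain with the cerebellum removed. Run in duplicate, with results reported as Ki.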
(In general: Displacement assays read how much labelled ligand stays bound in the presence of the test substance.)

For assay [1], the target named is Delta-type opioid receptor (Mus musculus, UniProt P32300). As to the kind of experiment: Displacement of [3H]DPDPE from delta opioid receptor in mouse whole brain without cerebellum. An outline of the steps: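 Competitive binding against [3H]DPDPE as the delta radioligand, on membranes from mouse whole brain with the cerebellum removed. Run in duplicate, with results reported as Ki.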
Chain of Delta-type opioid receptor (P32300 whole entry, looked up): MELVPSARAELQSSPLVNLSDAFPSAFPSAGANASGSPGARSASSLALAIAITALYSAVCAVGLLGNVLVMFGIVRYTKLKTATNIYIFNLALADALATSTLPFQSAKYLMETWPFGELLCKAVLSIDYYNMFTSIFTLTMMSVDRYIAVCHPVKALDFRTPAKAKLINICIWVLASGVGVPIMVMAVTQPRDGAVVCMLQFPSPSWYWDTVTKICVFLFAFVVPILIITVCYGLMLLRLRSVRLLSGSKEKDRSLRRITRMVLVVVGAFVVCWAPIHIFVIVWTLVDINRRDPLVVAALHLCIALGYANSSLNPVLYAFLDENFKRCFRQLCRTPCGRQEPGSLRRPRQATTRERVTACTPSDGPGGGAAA

Assay [2] has as its target Kappa-type opioid receptor (Cavia porcellus, UniProt P41144). As to the kind of experiment: Displacement of [3H]U69593 from kappa opioid receptor in guinea pig cerebellum. Summed up: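 Competitive binding against [3H]U-69,593 as the kappa radioligand, on guinea pig cerebellum membranes. Run in duplicate, with results reported as Ki.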
Assay [3] is described as follows: Selectivity ratio of Ki for mouse mu opioid receptor to Ki for guinea pig kappa opioid receptor.
The nature of assay [4]: Selectivity ratio of Ki for mouse delta opioid receptor to Ki for guinea pig kappa opioid receptor.

Bounds are passed on as bounds.

Chain of Mu-type opioid receptor (P42866 whole entry): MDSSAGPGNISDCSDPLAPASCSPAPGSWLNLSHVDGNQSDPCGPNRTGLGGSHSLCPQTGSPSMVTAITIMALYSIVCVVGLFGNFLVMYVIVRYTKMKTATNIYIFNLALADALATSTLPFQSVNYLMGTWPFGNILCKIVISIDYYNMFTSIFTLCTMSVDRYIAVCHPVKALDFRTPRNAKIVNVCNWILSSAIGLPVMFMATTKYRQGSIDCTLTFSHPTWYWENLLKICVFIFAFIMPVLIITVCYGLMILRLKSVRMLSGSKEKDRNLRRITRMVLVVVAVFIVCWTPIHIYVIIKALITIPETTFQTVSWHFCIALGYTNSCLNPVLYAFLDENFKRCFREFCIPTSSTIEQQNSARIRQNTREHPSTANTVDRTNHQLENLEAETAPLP
Chain of Kappa-type opioid receptor (P41144 whole entry): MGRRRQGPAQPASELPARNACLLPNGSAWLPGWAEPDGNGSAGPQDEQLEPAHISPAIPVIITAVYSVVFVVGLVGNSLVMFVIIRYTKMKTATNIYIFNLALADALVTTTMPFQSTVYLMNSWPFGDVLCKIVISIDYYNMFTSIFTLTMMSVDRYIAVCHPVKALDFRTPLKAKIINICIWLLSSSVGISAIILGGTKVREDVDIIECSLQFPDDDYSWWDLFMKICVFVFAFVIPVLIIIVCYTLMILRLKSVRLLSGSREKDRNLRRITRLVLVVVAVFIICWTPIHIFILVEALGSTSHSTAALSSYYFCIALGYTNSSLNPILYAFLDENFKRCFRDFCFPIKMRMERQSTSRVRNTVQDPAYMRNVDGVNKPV

Take `O=C(Nc1ccccc1)[C@H]1CCC23CCN(CC4CC4)CC2(Cc2ccc(O)cc23)C1` (stereo not given in full): the Ki (usually the equilibrium dissociation constant of an inhibitor or competing ligand from its target) at Mu-type opioid receptor is 80.8 nM; in assay [1] it was 207 nM; in assay [2], 108 nM. Moreover, the Ratio Ki in assay [3] was 0.75; in assay [4] it was 1.92.
Taken in the same sequence, the figures for `CN(C(=O)/C=C/c1ccoc1)[C@H]1CCC23Cc4ccc(O)cc4C2(CCN(CC2CC2)C3)C1` (stereo not given in full) were 2.2 nM, 35 nM, 0.83 nM, 2.65 and 42.2.
Turning to `CN(C(=O)CCc1ccccc1)[C@H]1CCC23Cc4ccc(O)cc4C2(CCN(CC2CC2)C3)C1` (stereo not given in full), the results for the Ki (on Mu-type opioid receptor; in assay [1]; in assay [2]) were 1.23 nM, 44.3 nM and 7.1 nM, respectively. The values for the Ratio Ki in assay [3] and in assay [4] were 0.17 and 6.24, respectively.
The corresponding values for `O=C(NCc1ccccc1)C1=CCC23CCN(CC4CC4)CC2(C1)Cc1ccc(O)cc13` (stereo not given) are 33.9 nM, 298 nM, 72.7 nM, 0.47 and 4.1.
For the compound `O=C(NCc1ccccc1)[C@H]1CCC23CCN(CC4CC4)CC2(Cc2ccc(O)cc23)C1` (stereo not given in full), the Ki on Mu-type opioid receptor was 112 nM; in assay [1], more than 1000 nM; in assay [2] it was more than 1000 nM.
Regarding `O=C(NCCc1ccccc1)[C@@H]1CCC23CCN(CC4CC4)CC2(Cc2ccc(O)cc23)C1` (stereo not given in full), the Ki at Mu-type opioid receptor is 54.1 nM; in assay [1], more than 1000 nM; in assay [2], 169 nM. Further, the Ratio Ki in assay [3] worked out at 0.32.
For the compound `O=C(NCCc1ccccc1)C1=CCC23CCN(CC4CC4)CC2(C1)Cc1ccc(O)cc13` (stereo not given), the Ki came to 35.9 nM on Mu-type opioid receptor, 412 nM in assay [1] and 253 nM in assay [2]. The Ratio Ki was determined as 0.14 in assay [3] and 1.63 in assay [4].
The corresponding values for `CN(C(=O)CCc1ccccc1)[C@@H]1CCC23Cc4ccc(O)cc4C2(CCN(CC2CC2)C3)C1` (stereo not given in full) are 31.9 nM, 65.2 nM, 16.4 nM, 1.95 and 3.98.
Taken in the same sequence, the figures for `O=C(Nc1ccccc1)[C@@H]1CCC23CCN(CC4CC4)CC2(Cc2ccc(O)cc23)C1` (stereo not given in full) were 79.7 nM, 282 nM, 13.4 nM, 5.95 and 21.
The corresponding values for `O=C(Nc1ccccc1)C1=CCC23CCN(CC4CC4)CC2(C1)Cc1ccc(O)cc13` (stereo not given) are 12.4 nM, 192 nM, 46.7 nM, 0.27 and 4.11.
As to `CN(C(=O)/C=C/c1ccoc1)[C@@H]1CCC23Cc4ccc(O)cc4C2(CCN(CC2CC2)C3)C1` (stereo not given in full), the Ki on Mu-type opioid receptor stood at 12.2 nM; in assay [1] it was 121 nM; in assay [2], 3.43 nM. Besides, the Ratio Ki in assay [3] is 3.56; in assay [4] it was 35.3.
For `O=C(NCc1ccccc1)[C@@H]1CCC23CCN(CC4CC4)CC2(Cc2ccc(O)cc23)C1` (stereo not given in full), the Ki at Mu-type opioid receptor was 106 nM; in assay [1], more than 1000 nM; in assay [2], 19.2 nM. The Ratio Ki in assay [3] worked out at 5.52.
The corresponding values for `O=C(NCCc1ccccc1)[C@H]1CCC23CCN(CC4CC4)CC2(Cc2ccc(O)cc23)C1` (stereo not given in full) are 453 nM, more than 1000 nM, 641 nM and 0.71.
